Results reported in ChEMBL document CHEMBL4715693, “Synthesis and antiviral properties of novel indole-based thiosemicarbazides and 4-thiazolidinones” (Bioorg Med Chem, 2016).
Converted amounts (≈) assume the structure as drawn.

Tests used:
[1] = tested on: Human respirovirus 3; assay: Antiviral activity against Human parainfluenza virus 3 infected in African green monkey Vero cells assessed as reduction in virus-induced cytopathic effect incubated for 3 to 6 days by light microscopic analysis; type: functional, organism-based; settings: Human respirovirus 3, Vero
[2] = tested on: Coxsackievirus B4; assay: Antiviral activity against Human coxsackievirus B4 infected in African green monkey Vero cells assessed as reduction in virus-induced cytopathic effect incubated for 3 to 6 days by light microscopic analysis; type: functional, organism-based; settings: Enterovirus B
How it was run: (§1)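 CPE reduction assay: virus and serial compound dilutions added together to subconfluent HeLa (vesicular stomatitis, Coxsackie B4, respiratory syncytial) or Vero (Coxsackie B4, Sindbis, Punta Toro) cultures. Incubated 3–6 days at 37 °C. […] Mean ± SEM of three independent tests.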

[3] = tested on: Sindbis virus; assay: Antiviral activity against Sindbis virus infected in African green monkey Vero cells assessed as reduction in virus-induced cytopathic effect incubated for 3 to 6 days by light microscopic analysis; type: functional, organism-based; how it was run: as §1
[4] = tested on: Human immunodeficiency virus 2; assay: Antiviral activity against Human immunodeficiency virus 2 infected in human MT4 cells assessed as reduction in virus-induced cytopathic effect incubated for 3 to 6 days by light microscopic analysis; type: functional, organism-based; settings: Human immunodeficiency virus 2, MT4
[5] = tested on: Punta Toro virus; assay: Antiviral activity against Punta Toro virus infected in African green monkey Vero cells assessed as reduction in virus-induced cytopathic effect incubated for 3 to 6 days by light microscopic analysis; type: functional, organism-based; how it was run: as §1
[6] = Cytotoxicity against human HEL cells assessed as changes in cell morphology incubated for 3 to 6 days by light microscopy; type: cell-based; settings: time 3-6 day
How it was run: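 Human embryonic lung fibroblasts incubated with serial compound dilutions alongside the antiviral assays, 37 °C, 3–6 days. Morphology inspected by light microscopy; minimal cytotoxic concentration taken as lowest concentration giving minimal morphological change.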

[7] = tested on: Felid alphaherpesvirus 1; assay: Antiviral activity against Feline herpesvirus infected in cat CRFK cells assessed as reduction in virus-induced cytopathic effect incubated for 3 to 6 days by light microscopic analysis; type: functional, organism-based; settings: Felid alphaherpesvirus 1, CRFK
[8] = tested on: Influenza A virus; assay: Antiviral activity against influenza A virus infected in dog MDCK cells assessed as reduction in virus-induced cytopathic effect incubated for 3 to 6 days by light microscopic analysis; type: functional, organism-based; settings: Influenza A virus, MDCK
How it was run: (§2)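 MDCK cells, subconfluent, received influenza A or B virus together with serial compound dilutions. Incubated 3–6 days at 35 °C.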

[9] = tested on: Respiratory syncytial virus; assay: Antiviral activity against Respiratory syncytial virus infected in human HeLa cells assessed as reduction in virus-induced cytopathic effect incubated for 3 to 6 days by light microscopic analysis; type: functional, organism-based; how it was run: as §1
[10] = tested on: Vesicular stomatitis virus; assay: Antiviral activity against Vesicular stomatitis virus infected in human HeLa cells assessed as reduction in virus-induced cytopathic effect incubated for 3 to 6 days by light microscopic analysis; type: functional, organism-based
How it was run: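 CPE reduction assay: virus and serial compound dilutions added together to subconfluent HeLa (vesicular stomatitis, Coxsackie B4, respiratory syncytial) or Vero (Coxsackie B4, Sindbis, Punta Toro) cultures. Incubated 3–6 days at 37 °C. Mean ± SEM of three independent tests.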

[11] = tested on: Human alphaherpesvirus 2; assay: Antiviral activity against Herpes simplex virus 2 infected in human HEL cells assessed as reduction in virus-induced cytopathic effect incubated for 3 to 6 days by light microscopic analysis; type: functional, cell-based; settings: Human alphaherpesvirus 2, HEL
[12] = Selectivity index, ratio of MCC for human HeLa cells to EC50 for Respiratory syncytial virus infected in human HeLa cells; type: toxicity, cell-based
How it was run: (§3)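 HeLa cells infected concurrently with addition of serial compound dilutions, 3–6 days at 37 °C. CPE inhibition scored microscopically for EC50; MCC from minimal alteration of cell morphology by microscopy; index = MCC divided by EC50.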

[13] = tested on: Coxsackievirus B4; assay: Antiviral activity against Human coxsackievirus B4 infected in human HeLa cells assessed as reduction in virus-induced cytopathic effect incubated for 3 to 6 days by light microscopic analysis; type: functional, organism-based; settings: Enterovirus B; how it was run: as §1
[14] = tested on: Influenza B virus; assay: Antiviral activity against influenza B virus infected in dog MDCK cells assessed as reduction in virus-induced cytopathic effect incubated for 3 to 6 days by light microscopic analysis; type: functional, organism-based; how it was run: as §2
[15] = Selectivity index, ratio of MCC for human HeLa cells to EC50 for Human coxsackievirus B4 infected in human HeLa cells; type: toxicity, cell-based; how it was run: as §3
[16] = Cytotoxicity against cat CRFK cells assessed as reduction in cell viability incubated for 3 to 6 days by MTS assay; type: cell-based, Felis catus; settings: crfk, time 3-6 day
How it was run: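 CRFK or MT4 cells were exposed to serial compound dilutions alongside the antiviral assays for 3–6 days at 37 °C.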

[17] = Selectivity index, ratio of MCC for African green monkey Vero cells to EC50 for Sindbis virus infected in African green monkey Vero cells; type: toxicity
[18] = tested on: Human alphaherpesvirus 1; assay: Antiviral activity against Herpes simplex virus 1 infected in human HEL cells assessed as reduction in virus-induced cytopathic effect incubated for 3 to 6 days by light microscopic analysis; type: functional, cell-based; settings: Human alphaherpesvirus 1, HEL
[19] = tested on: Feline coronavirus; assay: Antiviral activity against Feline coronavirus infected in cat CRFK cells assessed as reduction in virus-induced cytopathic effect incubated for 3 to 6 days by light microscopic analysis; type: functional, organism-based; settings: Alphacoronavirus 1, CRFK
[20] = tested on: Human immunodeficiency virus 1; assay: Antiviral activity against Human immunodeficiency virus 1 infected in human MT4 cells assessed as reduction in virus-induced cytopathic effect incubated for 3 to 6 days by light microscopic analysis; type: functional, organism-based; settings: Human immunodeficiency virus 1, MT4
[21] = Cytotoxicity against dog MDCK cells assessed as changes in cell morphology incubated for 3 to 6 days by light microscopy; type: cell-based, Canis lupus familiaris; settings: time 3-6 day
[22] = Selectivity index, ratio of MCC for African green monkey Vero cells to EC50 for Human coxsackievirus B4 infected in African green monkey Vero cells; type: toxicity
[23] = tested on: Mammalian orthoreovirus 1; assay: Antiviral activity against Mammalian orthoreovirus 1 infected in African green monkey Vero cells assessed as reduction in virus-induced cytopathic effect incubated for 3 to 6 days by light microscopic analysis; type: functional, organism-based; settings: Mammalian orthoreovirus 1, Vero
[24] = tested on: Vaccinia virus; assay: Antiviral activity against Vaccinia virus infected in human HEL cells assessed as reduction in virus-induced cytopathic effect incubated for 3 to 6 days by light microscopic analysis; type: functional, organism-based; settings: Orthopoxvirus vaccinia
[25] = Cytotoxicity against human HeLa cells assessed as changes in cell morphology incubated for 3 to 6 days by light microscopic analysis; type: cell-based; settings: time 3-6 day
How it was run: (§4)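 Uninfected subconfluent cells (Vero or HeLa, as named) exposed to serial compound dilutions in parallel with the CPE assays, 37 °C, 3–6 days. Cell morphology examined by light microscopy; MCC = minimal concentration causing microscopically detectable changes in morphology.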

[26] = Cytotoxicity against African green monkey Vero cells assessed as changes in cell morphology incubated for 3 to 6 days by light microscopy; type: cell-based; settings: chlorocebus sabaeus, time 3-6 day; how it was run: as §4

**Q.** Which results are given for `C=CCNC(=S)NNC(=O)c1[nH]c2ccc(F)cc2c1-c1ccccc1`?
**A.** EC50 [1]: > 100 µg/mL; EC50 [2]: 2 µg/mL (≈ 5.43 µM); EC50 [3]: ≥ 4 µg/mL; EC50 [4]: > 100 µg/mL; EC50 [5]: > 100 µg/mL; MCC [6]: 20 µg/mL; EC50 [7]: > 100 µg/mL; EC50 [8]: > 100 µg/mL; EC50 [9]: ≥ 4 µg/mL; EC50 [10]: > 100 µg/mL; EC50 [11]: > 100 µg/mL; selectivity ratio [12]: ≥ 5; EC50 [13]: 1.5 µg/mL (≈ 4.07 µM); EC50 [14]: > 100 µg/mL; selectivity ratio [15]: 13; CC50 [16]: 8.6 µg/mL (≈ 23.3 µM); selectivity ratio [17]: ≥ 5; EC50 [18]: > 100 µg/mL; EC50 [19]: > 100 µg/mL; EC50 [20]: > 100 µg/mL; MCC [21]: 4 µg/mL; selectivity ratio [22]: 10; EC50 [23]: > 100 µg/mL; EC50 [24]: > 100 µg/mL; MCC [25]: 20 µg/mL; MCC [26]: 20 µg/mL
